SMILES strings stand for the structures. Converted amounts (≈) assume the structure as drawn.

The subject of one data set is Δarr M. abscessus. In words: MIC assay in 96-well plate format, arr-deleted strain. Format: cell-based, Mycobacterium abscessus. As to conditions: isogenic arr-deleted M. abscessus ATCC 19977; 90 % growth inhibition.
A further data set has as its system M. abscessus ATCC 19977. Put plainly: MIC assay in 96-well plate format, WT M. abscessus. As to conditions: Mycobacteroides abscessus, ATCC19977, read-out: WT Mab MIC. Format: cell-based, Mycobacterium abscessus subsp. abscessus.
For a further data set, the system named is Arr Mab. Put plainly: LC-MS/HPLC in vitro validation of ADP-ribosylation. As to conditions: 40 minute incubation, 5 µM enzyme. In kind it is biochemical, M. abscessus. In a few lines: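 The enzyme was recombinant M. abscessus Arr, cloned, expressed and purified in-house. Enzymatic reactions were analysed by LC-MS, quantifying the remaining rifamycin and its ADP-ribosylated adducts.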

Another data set is described as follows: in vitro. The note with it: plasma.
Data set [1] in a line: Pharmacokinetics studies in CD-1 mice. In kind it is in vivo, mouse.

As usually defined, the MIC is the lowest concentration found to suppress growth. For `CC[C@H]1OC(=O)[C@H](C)[C@@H](O[C@H]2C[C@@](C)(OC)[C@@H](O)[C@H](C)O2)[C@H](C)[C@@H](O[C@@H]2O[C@H](C)C[C@H](N(C)C)[C@H]2O)[C@](C)(OC)C[C@@H](C)C(=O)[C@H](C)[C@@H](O)[C@]1(C)O` [clarithromycin], the “Δarr Mab MIC” value with Δarr M. abscessus stood at 1.8 µM. Further, the minimum inhibitory concentration (MIC) in the data set with M. abscessus ATCC 19977 was 1.45 µM (≈ 1.08 µg/mL).

The fraction unbound is free concentration divided by total concentration. For orientation: half-life means how long it takes for the measured level to halve. On to `CO[C@H]1/C=C/O[C@@]2(C)Oc3c(C)c(O)c4c(c3C2=O)C2=NC3(CCN(CC(C)C)CC3)NC2=C(NC(=O)/C(C)=C\C=C\[C@H](C)[C@H](O)[C@@H](C)[C@@H](O)[C@@H](C)[C@H](OC(C)=O)[C@@H]1C)C4=O` [rifabutin], for which the “ADP-ribosylation upon incubation with Arr Mab and NAD+” value in the data set with Arr Mab is listed as “completely converted”; in the data set with Arr Mab (listed as Rifabutin), “fully converted”. In “in vitro”, this compound returned a fraction unbound of 0.0376. In addition, the “Δarr Mab MIC” value in the data set on Δarr M. abscessus came out at 0.031 µM. Besides, the MIC in the data set with M. abscessus ATCC 19977 is 1.15 µM (≈ 0.974 µg/mL). The V d in data set [1] (CD-1 mice, single dose 10 mg/kg) amounted to 3.51 L/kg. The compound further came in with a fAUC/MIC in data set [1] (based on p.o. doses of 10 mg kg^−1) of 0.22. The half-life in data set [1] (female, CD-1, mouse, plasma, 10 mg/kg) is 4 h.

With `CO[C@H]1/C=C/O[C@@]2(C)Oc3c(C)c(O)c4c(O)c(c(/C=N/N5CCN(C)CC5)c(O)c4c3C2=O)NC(=O)/C(C)=C\C=C\[C@H](C)[C@H](O)[C@@H](C)[C@@H](O)[C@@H](C)[C@H](OC(C)=O)[C@@H]1C` [rifampicin], the “ADP-ribosylation upon incubation with Arr Mab and NAD+” value with Arr Mab is “completely converted”. In addition, the “Δarr Mab MIC” value with Δarr M. abscessus turned out to be 0.26 µM. In the data set with M. abscessus ATCC 19977, the MIC was determined as 5.3 µM (≈ 4.36 µg/mL).

Source of the values: article PMC9633546 (Angewandte Chemie (International Ed. in English), 2022).
